According to ChEMBL document CHEMBL3864137, “Design, Synthesis, and Pharmacological Evaluation of 2-(2,5-Dimethyl-5,6,7,8-tetrahydroquinolin-8-yl)-N-aryl Propanamides as Novel Smoothened (Smo) Antagonists” (J Med Chem, 2016):
Calls of active or inactive are those of the source. The calls are words filed in the database; no cut-off is given here.

What was measured:
[1] = AUC (0 to infinity) in Sprague-Dawley rat at 3 mg/kg, po; type: ADME, organism-based; parameters: dose 3 mg/kg, route oral, time infinity; conditions: in vivo
Method in brief: (§1)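 SD rats; single dose 1.0 mg/kg i.v. or 3.0 mg/kg p.o., vehicle DMSO, Tween 80, normal saline. Plasma concentration–time profiles give CL, Vss, T1/2, Cmax, Tmax, AUC0-∞ and MRT, with oral bioavailability F estimated from p.o. versus i.v. exposure. Values are the average of three runs.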

[2] = Half life in Sprague-Dawley rat at 3 mg/kg, po; type: ADME, organism-based; conditions: in vivo; method in brief: as §1
[3] = In vivo inhibition of Smo-mediated Hh signalling pathway in athymic nude mouse implanted with mouse Ptch+/- p53-/- medulloblastoma cells assessed as suppression of Gli1-mRNA expression at 25 and 50 mg/kg, ip bid for 13 days measured 4 hrs post last dose by RT-qPCR analysis; type: functional, organism-based
Method in brief: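 Nude mice bearing subcutaneous Ptch+/-;p53-/- medulloblastoma allografts dosed i.p. twice daily for 13 days. Tumors collected 4 h after the last dose for Gli1 mRNA measurement; mean ± SD.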

[4] = target: Protein smoothened (Mus musculus) (UniProt P56726); experiment: Potency index, ratio of vismodegib IC50 to test compound IC50 for Smo-mediated Hh signalling pathway in mouse Shh Light2 cells; type: cell-based
Chain of Protein smoothened (Mus musculus) (P56726 whole entry): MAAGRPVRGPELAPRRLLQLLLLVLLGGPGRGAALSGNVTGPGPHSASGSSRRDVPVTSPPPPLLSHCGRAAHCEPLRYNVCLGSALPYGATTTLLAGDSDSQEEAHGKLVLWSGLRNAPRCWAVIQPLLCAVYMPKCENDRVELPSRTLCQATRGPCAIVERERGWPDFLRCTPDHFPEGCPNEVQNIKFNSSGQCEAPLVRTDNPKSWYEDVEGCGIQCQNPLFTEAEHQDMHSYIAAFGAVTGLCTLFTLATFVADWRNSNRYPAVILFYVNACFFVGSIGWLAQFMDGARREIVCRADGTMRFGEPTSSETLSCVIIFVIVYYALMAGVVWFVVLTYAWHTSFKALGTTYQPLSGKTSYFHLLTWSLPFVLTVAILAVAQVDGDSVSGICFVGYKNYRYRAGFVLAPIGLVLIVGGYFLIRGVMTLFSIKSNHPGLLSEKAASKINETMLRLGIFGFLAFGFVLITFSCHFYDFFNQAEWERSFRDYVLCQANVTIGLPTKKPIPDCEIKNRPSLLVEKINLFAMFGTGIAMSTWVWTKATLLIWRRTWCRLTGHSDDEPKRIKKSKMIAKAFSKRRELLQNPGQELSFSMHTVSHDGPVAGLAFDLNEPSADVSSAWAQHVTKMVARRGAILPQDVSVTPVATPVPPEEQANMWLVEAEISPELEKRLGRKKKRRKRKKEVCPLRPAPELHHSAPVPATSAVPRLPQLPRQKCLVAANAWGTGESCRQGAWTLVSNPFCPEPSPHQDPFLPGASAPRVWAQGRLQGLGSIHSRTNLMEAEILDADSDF
Method in brief: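 Ratio of reference to test IC50, both taken from the Gli-luc dual luciferase assay in light II cells (NIH-3T3 with stable Gli-firefly reporter and Renilla vector). IC50 values are from three separate experiments.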

[5] = Induction of apoptosis in mouse medulloblastoma cells isolated from Ptch+/- p53-/- mouse assessed as late apoptotic cells at 10 uM measured after 24 hrs by Annexin V-FITC/propidium iodide staining based flow cytometry (reference value: 0.1%); type: functional, Medulloblastoma cell
[6] = MRT (0 to infinity) in Sprague-Dawley rat at 1 mg/kg, iv; type: ADME, organism-based; conditions: in vivo; method in brief: as §1
Mus musculus = experiment: Toxicity in athymic nude mouse implanted with mouse Ptch+/- p53-/- medulloblastoma cells assessed as body weight loss at 25 and 50 mg/kg, ip bid for 13 days; type: organism-based; conditions: in vivo, 312 h
Method in brief: (§2)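 Primary Ptch+/-;p53-/- medulloblastoma passaged subcutaneously in athymic nude mice as 1 mm3 fragments in the right flank. Dosing began at 100–150 mm3: i.p. 25 or 50 mg/kg twice daily for 13 days. Calipers twice weekly, volume = L×W²/2, TGI from volume change against vehicle. Body weight tracked; tumor mean ± SEM, weight mean ± SD.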

[7] = AUClast in Sprague-Dawley rat at 3 mg/kg, po; type: ADME, organism-based; parameters: dose 3 mg/kg, time 0 - last, route oral; conditions: in vivo; method in brief: as §1
[8] = Clearance in Sprague-Dawley rat at 1 mg/kg, iv; type: ADME, organism-based; conditions: in vivo; method in brief: as §1
[9] = Induction of apoptosis in mouse medulloblastoma cells isolated from Ptch+/- p53-/- mouse assessed as early apoptotic cells at 10 uM measured after 24 hrs by Annexin V-FITC/propidium iodide staining based flow cytometry (reference value: 0.7%); type: functional, Medulloblastoma cell
[10] = Antitumor activity against mouse Ptch+/- p53-/- medulloblastoma cells implanted in athymic nude mouse assessed as tumor growth inhibition at 50 mg/kg, ip bid for 13 days relative to control; type: functional; conditions: Medulloblastoma cell, 312 h, read-out: TGI; method in brief: as §2
[11] = target: Voltage-gated inwardly rectifying potassium channel KCNH2 (Homo sapiens, UniProt Q12809); experiment: Inhibition of human ERG
Chain of Voltage-gated inwardly rectifying potassium channel KCNH2 (Q12809 whole entry): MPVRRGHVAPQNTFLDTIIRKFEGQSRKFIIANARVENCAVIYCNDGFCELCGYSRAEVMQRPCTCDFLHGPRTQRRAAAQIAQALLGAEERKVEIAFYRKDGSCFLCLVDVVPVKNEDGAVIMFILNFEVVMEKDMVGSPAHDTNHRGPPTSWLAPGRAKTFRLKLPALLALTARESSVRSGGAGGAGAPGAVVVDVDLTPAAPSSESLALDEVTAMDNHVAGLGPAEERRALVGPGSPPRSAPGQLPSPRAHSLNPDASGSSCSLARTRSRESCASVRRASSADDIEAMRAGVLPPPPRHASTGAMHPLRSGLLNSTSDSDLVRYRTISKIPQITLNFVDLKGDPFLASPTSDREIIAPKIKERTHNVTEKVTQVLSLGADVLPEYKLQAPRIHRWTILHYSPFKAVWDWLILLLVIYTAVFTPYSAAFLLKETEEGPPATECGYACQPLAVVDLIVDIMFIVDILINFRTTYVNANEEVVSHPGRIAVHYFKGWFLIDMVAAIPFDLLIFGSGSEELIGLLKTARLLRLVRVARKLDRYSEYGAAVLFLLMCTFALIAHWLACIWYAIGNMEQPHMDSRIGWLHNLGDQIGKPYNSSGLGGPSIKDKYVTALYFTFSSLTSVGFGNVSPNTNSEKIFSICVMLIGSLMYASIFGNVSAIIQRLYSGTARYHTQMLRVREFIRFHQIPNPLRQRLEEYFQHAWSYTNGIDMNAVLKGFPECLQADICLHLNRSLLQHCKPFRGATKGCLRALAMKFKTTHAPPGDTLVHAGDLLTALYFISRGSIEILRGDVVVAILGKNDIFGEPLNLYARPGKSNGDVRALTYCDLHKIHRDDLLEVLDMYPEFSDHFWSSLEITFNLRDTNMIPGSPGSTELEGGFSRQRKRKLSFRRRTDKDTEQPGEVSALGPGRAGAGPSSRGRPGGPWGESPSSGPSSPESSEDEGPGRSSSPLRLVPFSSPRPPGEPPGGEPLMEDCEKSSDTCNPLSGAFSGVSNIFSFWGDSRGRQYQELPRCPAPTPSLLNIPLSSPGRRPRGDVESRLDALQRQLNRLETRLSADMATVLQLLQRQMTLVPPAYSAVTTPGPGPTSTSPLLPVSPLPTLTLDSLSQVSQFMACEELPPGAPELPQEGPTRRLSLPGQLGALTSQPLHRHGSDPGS

[12] = MRT (0 to infinity) in Sprague-Dawley rat at 3 mg/kg, po; type: ADME, organism-based; conditions: in vivo; method in brief: as §1
[13] = target: Protein smoothened (Mus musculus) (UniProt P56726); experiment: Inhibition of Smo in mouse medulloblastoma cells isolated from Ptch+/- p53-/- mouse assessed as decrease in Gli1-mRNA expression at 0.1 uM by qRT-PCR analysis
[14] = target: Protein smoothened (Mus musculus) (UniProt P56726); experiment: Inhibition of Smo-mediated Hh signalling pathway in mouse Shh Light2 cells assessed as suppression of Gli1-mRNA expression at 0.1 uM measured after 36 hrs by RT-qPCR analysis; type: cell-based
[15] = Cmax in Sprague-Dawley rat at 3 mg/kg, po; type: ADME, organism-based; parameters: dose 3 mg/kg, route oral; conditions: in vivo; method in brief: as §1
[16] = Volume of distribution at steady state in Sprague-Dawley rat at 1 mg/kg, iv; type: ADME, organism-based; conditions: in vivo, read-out: Vdss; method in brief: as §1
[17] = Tmax in Sprague-Dawley rat at 3 mg/kg, po; type: ADME, organism-based; conditions: in vivo; method in brief: as §1
[18] = Half life in Sprague-Dawley rat at 1 mg/kg, iv; type: ADME, organism-based; conditions: in vivo; method in brief: as §1
[19] = target: Protein smoothened (Homo sapiens) (UniProt Q99835); experiment: Antagonist activity at wild-type Smo (unknown origin) expressed in mouse Shh Light2 cells assessed as suppression of Gli-mRNA expression measured after 36 hrs by dual luciferase reporter gene assay; type: cell-based; conditions: in the assay text read “Gli-luciferase activity” for “Gli-mRNA expression”
Chain of Protein smoothened (Homo sapiens) (Q99835 whole entry): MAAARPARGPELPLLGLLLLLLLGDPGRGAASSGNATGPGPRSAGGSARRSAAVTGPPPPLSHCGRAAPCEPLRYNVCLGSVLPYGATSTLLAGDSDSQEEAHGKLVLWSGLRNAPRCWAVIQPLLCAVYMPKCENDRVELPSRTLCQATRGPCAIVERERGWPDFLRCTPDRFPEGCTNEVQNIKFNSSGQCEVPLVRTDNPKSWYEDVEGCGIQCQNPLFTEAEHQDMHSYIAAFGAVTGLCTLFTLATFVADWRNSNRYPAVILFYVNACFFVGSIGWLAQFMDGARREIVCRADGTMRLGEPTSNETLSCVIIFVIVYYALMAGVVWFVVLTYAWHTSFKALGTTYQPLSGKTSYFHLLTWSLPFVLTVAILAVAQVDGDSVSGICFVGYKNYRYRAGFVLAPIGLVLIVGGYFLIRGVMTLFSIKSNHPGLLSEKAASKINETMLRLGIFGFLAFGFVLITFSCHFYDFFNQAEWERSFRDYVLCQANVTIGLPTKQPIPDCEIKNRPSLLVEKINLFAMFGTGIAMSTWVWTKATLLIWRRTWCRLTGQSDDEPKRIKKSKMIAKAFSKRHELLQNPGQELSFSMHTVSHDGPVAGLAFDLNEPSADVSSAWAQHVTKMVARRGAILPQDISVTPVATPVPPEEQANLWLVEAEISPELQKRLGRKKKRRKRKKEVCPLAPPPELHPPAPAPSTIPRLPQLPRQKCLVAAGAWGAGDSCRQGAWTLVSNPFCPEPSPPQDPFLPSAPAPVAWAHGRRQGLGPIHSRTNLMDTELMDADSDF
Method in brief: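 Light II cells transfected with wild-type Smo plasmid to drive Gli-luciferase, exposed to compound for 36 h, then harvested for dual luciferase reporter assay. Mean ± SD.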

[20] = Antitumor activity against mouse Ptch+/- p53-/- medulloblastoma cells implanted in athymic nude mouse assessed as tumor growth inhibition at 25 mg/kg, ip bid for 13 days relative to control; type: functional; conditions: Medulloblastoma cell, 312 h, read-out: TGI; method in brief: as §2
Medulloblastoma cell = experiment: Antiproliferative activity against mouse medulloblastoma cells isolated from Ptch+/- p53-/- mouse measured after 72 hrs by MTS assay; type: functional
Method in brief: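 Medulloblastoma cells from Ptch+/-;p53-/- allografts in nude mice, minced and collagenase-digested, grown in Neurobasal A with B-27, EGF 20 ng/ml, bFGF 20 ng/ml, nonessential amino acids and N-acetyl cysteine 60 µg/ml. Seeded in 96-well plates, treated 72 h, viability read by MTS; mean ± SD.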

[21] = target: Protein smoothened (Homo sapiens) (UniProt Q99835); experiment: Displacement of BODIPY-cyclopamine from human Smo expressed in HEK293 cells at 0.1 uM measured after 10 hrs by DAPI staining based fluorescence microscopic assay; type: cell-based
Method in brief: (§3)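 HEK293 cells on coverslips transfected with hSmo constructs and incubated with BODIPY-cyclopamine plus test drug for 10 h. After PBS wash, paraformaldehyde fixation and Triton X-100 permeabilization, cells were either analysed by FACS or DAPI-mounted for fluorescence microscopy; three experiments.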

[22] = Oral bioavailability in Sprague-Dawley rat at 3 mg/kg; type: ADME, organism-based; conditions: in vivo; method in brief: as §1
[23] = AUC (0 to infinity) in Sprague-Dawley rat at 1 mg/kg, iv; type: ADME, organism-based; parameters: dose 1 mg/kg, time infinity, route intravenous; conditions: in vivo; method in brief: as §1
[24] = target: Protein smoothened (Homo sapiens) (UniProt Q99835); experiment: Displacement of BODIPY-cyclopamine from human Smo expressed in HEK293 cells at 0.1 uM measured after 10 hrs by FACS analysis; type: cell-based; method in brief: as §3
[25] = Cytotoxicity against human KB cells; type: toxicity, cell-based
[26] = AUClast in Sprague-Dawley rat at 1 mg/kg, iv; type: ADME, organism-based; parameters: dose 1 mg/kg, time 0 - last, route intravenous; conditions: in vivo; method in brief: as §1
Protein smoothened = Protein smoothened (Mus musculus, UniProt P56726); experiment: Inhibition of Smo-mediated Hh signalling pathway in mouse Shh Light2 cells by Gli-luciferase reporter gene assay; type: cell-based
Chain of Protein smoothened (P56726 whole entry): as the sequence (P56726 whole entry) above
Method in brief: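 Light II cells (NIH-3T3 stably carrying a Gli-responsive firefly luciferase reporter plus a Renilla luciferase vector), seeded in 96-well plates and treated. Firefly/Renilla activity in the lysates read by dual luciferase assay on a luminometer. IC50 is the mean ± SD of three separate experiments.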

Q: For `Cc1ccc2c(n1)[C@H]([C@@H](C)C(=O)Nc1ccc(Cl)c(-c3nc4ccccc4n3C)c1)CC[C@H]2C`, which AUC(0-inf) [1] is on record?
A: 1480 ng·h/mL

Q: And the half-life [2]?
A: 1.4 h

Q: And the inhibition [3]?
A: Active

Q: And the Ratio IC50 [4]?
A: 4 to 5

Q: What about the Activity [5] of the same molecule?
A: 4.6%

Q: And the MRT inf [6]?
A: 3.97 h

Q: What about the Activity (Mus musculus) of the same molecule?
A: Non-Toxic

Q: What about the AUC(0-t) [7] of the same molecule?
A: 1460 ng·h/mL

Q: What about the clearance [8] of the same molecule?
A: 9.31 mL/min/kg

Q: And the Activity [9]?
A: 21.7%

Q: And the inhibition in vivo at 50 mg/kg [10]?
A: 91.5%

Q: And the IC50 [11]?
A: > 15 µM

Q: What about the MRT inf [12] of the same molecule?
A: 1.53 h

Q: And the inhibition [13]?
A: Active

Q: And the inhibition [14]?
A: Active

Q: And the Cmax [15]?
A: 799 ng/mL

Q: And the Vd [16]?
A: 2.23 L/kg

Q: What about the Tmax [17] of the same molecule?
A: 0.25 h

Q: And the half-life [18]?
A: 5.95 h

Q: What about the inhibition [19] of the same molecule?
A: Dose-dependent effect

Q: And the inhibition in vivo at 25 mg/kg [20]?
A: 81.7%

Q: And the Activity (Medulloblastoma cell)?
A: Dose-dependent effect

Q: What about the inhibition [21] of the same molecule?
A: Active

Q: What about the bioavailability [22] of the same molecule?
A: 27.4%

Q: And the AUC(0-inf) [23]?
A: 1840 ng·h/mL

Q: And the inhibition [24]?
A: Active

Q: And the IC50 [25]?
A: > 20 µM

Q: What about the AUC(0-t) [26] of the same molecule?
A: 1780 ng·h/mL

Q: What about the IC50 (Protein smoothened) of the same molecule?
A: 0.00953 µM
